In one assay the target is EcSecAN68 (Escherichia coli, UniProt P10408). The assay is described as follows: biochemical. More on the design: species or system E. coli.
The next assay has as its system S. aureus K2068 (MepA++). Briefly: Bacteriostatic effect. The class given is cell-based. The conditions noted are these: Staphylococcus aureus, read-out: Bacteriostatic effect, MIC, MepA++ K2068.
For assay [1], the target named is T1, EcSecA (Escherichia coli, UniProt P10408). Briefly: In vitro translocation activity with SecA-liposomes. The class given is biochemical, E. coli. As to conditions: reconstituted SecA-only liposomes, proOmpA, immunoblots. Put shortly:
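Reconstituted SecA-only liposomes (stored at −80 °C, frozen-thawed once), E. coli SecA and proOmpA added separately to translocation buffer before the reaction, with 12 μg liposomes per reaction and varied SecA amounts. Test compound at various concentrations; reaction at 37 °C for 45 min. proOmpA translocation efficiency read by immunoblot.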
On the technique in general: Immunoblotting shows a protein as a band on a membrane.

The subject of a further assay is S. aureus 6538. Briefly: Bacteriostatic effect. Type of assay: cell-based.
A further assay deals with S. aureus K1758 (NorA−). Briefly: Bacteriostatic effect. Type of assay: cell-based. The conditions noted are these: Staphylococcus aureus, read-out: Bacteriostatic effect, MIC, NorA− K1758.
The target of the next assay is BsSecA (Bacillus subtilis, UniProt P28366). Briefly: Ion-channel activity of SecA-liposomes in oocytes, BsSecA. Type of assay: biochemical. The procedure, abridged:
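Purified SecA was reconstituted into liposomes. After 3 hr at 23 C, ion current was recorded for 1 min by voltage clamp. Net inward/outward current gave channel opening.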

Another assay has as its system S. aureus K2361 (NorA++). Briefly: Bacteriostatic effect. The class given is cell-based. The conditions noted are these: Staphylococcus aureus, read-out: Bacteriostatic effect, MIC, NorA++ K2361.
A further assay has as its system S. aureus K2908 (MepA−). Briefly: Bacteriostatic effect. Type of assay: cell-based. As to conditions: Staphylococcus aureus, read-out: Bacteriostatic effect, MIC, MepA− K2908.
Another assay has as its target T2, SaSecA1 (Staphylococcus aureus, UniProt O06446).
T2 sequence (O06446 1-843): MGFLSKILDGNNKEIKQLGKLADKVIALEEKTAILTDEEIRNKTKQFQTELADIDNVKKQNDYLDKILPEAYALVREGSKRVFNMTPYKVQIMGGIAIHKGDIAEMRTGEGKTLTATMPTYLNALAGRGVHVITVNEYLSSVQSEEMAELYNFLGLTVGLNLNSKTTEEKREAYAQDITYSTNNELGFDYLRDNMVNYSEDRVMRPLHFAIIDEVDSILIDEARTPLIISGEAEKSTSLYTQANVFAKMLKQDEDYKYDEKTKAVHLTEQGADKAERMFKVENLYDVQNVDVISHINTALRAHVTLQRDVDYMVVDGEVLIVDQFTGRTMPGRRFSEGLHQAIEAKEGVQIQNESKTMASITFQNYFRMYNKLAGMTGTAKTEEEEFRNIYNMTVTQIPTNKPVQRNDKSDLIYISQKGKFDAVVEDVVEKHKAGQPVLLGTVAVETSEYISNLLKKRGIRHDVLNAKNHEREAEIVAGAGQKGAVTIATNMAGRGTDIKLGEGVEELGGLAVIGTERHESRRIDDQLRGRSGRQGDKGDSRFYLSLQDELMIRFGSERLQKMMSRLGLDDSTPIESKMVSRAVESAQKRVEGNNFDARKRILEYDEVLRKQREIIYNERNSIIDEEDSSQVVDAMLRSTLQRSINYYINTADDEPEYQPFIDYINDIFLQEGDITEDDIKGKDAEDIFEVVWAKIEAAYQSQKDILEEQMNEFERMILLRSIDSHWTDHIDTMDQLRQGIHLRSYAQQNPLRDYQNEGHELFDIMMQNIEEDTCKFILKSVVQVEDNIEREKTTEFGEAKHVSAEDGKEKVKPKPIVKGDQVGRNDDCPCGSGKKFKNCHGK
The assay is described as follows: Ion-channel activity of SecA-liposomes in oocytes, SaSecA1. Type of assay: biochemical.

In a further assay the test system is S. aureus N315. The assay is described as follows: Bacteriostatic effect. The class given is cell-based. As to conditions: Staphylococcus aureus, N315, 16 h, read-out: Bacteriostatic effect, MIC, S. aureus N315.
The subject of a further assay is B. subtilis 168. The assay is described as follows: Bacteriostatic effect. Type of assay: cell-based. The conditions noted are these: Bacillus subtilis, 168, 16 h, read-out: Bacteriostatic effect, MIC, B. subtilis 168.
Assay [2] has as its target T1, EcSecA. Briefly: Intrinsic ATPase activity of full EcSecA. The class given is biochemical, E. coli.
In another assay the target is SpSecA (Streptococcus pyogenes, UniProt Q99Y96). The assay is described as follows: Ion-channel activity of SecA-liposomes in oocytes, SpSecA. Type of assay: biochemical.
Chain of SpSecA (Q99Y96 whole entry): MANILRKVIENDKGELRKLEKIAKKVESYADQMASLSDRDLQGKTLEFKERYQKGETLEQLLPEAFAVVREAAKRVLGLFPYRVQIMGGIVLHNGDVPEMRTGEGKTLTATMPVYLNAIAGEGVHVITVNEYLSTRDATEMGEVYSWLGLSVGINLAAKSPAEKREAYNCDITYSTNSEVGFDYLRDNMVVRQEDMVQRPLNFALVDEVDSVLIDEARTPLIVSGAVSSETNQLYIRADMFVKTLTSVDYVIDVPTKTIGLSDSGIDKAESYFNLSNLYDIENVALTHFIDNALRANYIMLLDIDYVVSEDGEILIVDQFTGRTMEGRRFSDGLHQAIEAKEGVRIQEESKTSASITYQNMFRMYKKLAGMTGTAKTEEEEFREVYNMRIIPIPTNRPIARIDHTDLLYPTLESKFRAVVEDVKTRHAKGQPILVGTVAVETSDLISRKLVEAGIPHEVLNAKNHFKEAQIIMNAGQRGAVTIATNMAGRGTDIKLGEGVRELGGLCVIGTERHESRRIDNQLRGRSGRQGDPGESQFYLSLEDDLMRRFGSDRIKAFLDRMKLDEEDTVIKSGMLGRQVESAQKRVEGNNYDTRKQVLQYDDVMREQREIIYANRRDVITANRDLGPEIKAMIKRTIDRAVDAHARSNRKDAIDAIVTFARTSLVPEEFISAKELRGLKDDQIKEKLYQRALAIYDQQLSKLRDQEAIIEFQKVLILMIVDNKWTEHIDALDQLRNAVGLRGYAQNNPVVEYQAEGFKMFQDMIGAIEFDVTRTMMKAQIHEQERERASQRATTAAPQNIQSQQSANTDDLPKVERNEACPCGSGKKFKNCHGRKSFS
Another assay has as its system E. coli NR698. The assay is described as follows: Bacteriostatic effect. The class given is cell-based. The conditions noted are these: Escherichia coli, NR698, 24 h, read-out: MIC, E. coli NR698.
The next assay has as its target BaSecA1 (Bacillus anthracis, UniProt Q81X26). The assay is described as follows: biochemical. Also on record: species or system B. anthracis.
Another assay concerns S. aureus Mu3. Briefly: Bacteriostatic effect. The class given is cell-based. The conditions noted are these: Staphylococcus aureus, MU3, 16 h, read-out: Bacteriostatic effect, MIC, S. aureus Mu3.
For assay [3], the system named is S. aureus Mu50. Briefly: Bacteriostatic effect. The class given is cell-based. As to conditions: for Fold more effective than vancomycin (MIC) / Fold by which 7b and 12a are more effective than the antibiotic (MIC): S. aureus Mu50; for Fold more effective than vancomycin (MIC): vs vancomycin 8 μg/ml; for MIC: Staphylococcus aureus; for Fold by which 7b and 12a are more effective than the antibiotic (MIC): label = antibiotic compared.

Assay [4] concerns the target T1, EcSecA. The assay is described as follows: Ion-channel activity of SecA-liposomes in oocytes, EcSecA. Type of assay: biochemical, E. coli. The procedure, abridged: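 SecA reconstituted with liposomes, plus proOmpA, 2 mM ATP, 1 mM Mg(OAc)2 and varied test compound concentrations, was injected into Xenopus laevis oocytes (120 ng liposomes, 120 ng SecA, 14 ng proOmpA per 50 nl). Oocytes were held 3 hr at 23 C, then current was recorded by voltage clamp for 1 min. Net channel current came from inward and outward currents.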

The test system of the next assay is S. aureus Newman. The assay is described as follows: Bacteriostatic effect. Type of assay: cell-based. The conditions noted are these: Staphylococcus aureus, 16 h, read-out: Bacteriostatic effect, MIC, S. aureus Newman.
Assay [5] has as its system S. aureus Mu50. The assay is described as follows: Bactericidal effect. The class given is cell-based. The conditions noted are these: at 50 μM, 2 hr treatment. Put shortly:
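S. aureus Mu50 cells in log phase (OD600 ≈ 0.5) were mixed with a range of test compound concentrations and shaken at 1,000 rpm at 37 °C for 2 hr. Cultures were serially diluted in LB broth, plated on LB agar and incubated at 37 °C overnight. Colony-forming units were counted, and the bactericidal effect was taken as the reduction in CFU.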

Where [6] appears, read: Staphylococcus aureus, 6538, 16 h, read-out: Bacteriostatic effect, MIC, S. aureus 6538.
The mark [7] stands for this setting: Staphylococcus aureus, 6538, 24 h, read-out: MIC, S. aureus 6538.
Setting [8] is: MRSA, read-out: MIC, S. aureus Mu50.
Where [9] appears, read: MU50, 16 h, read-out: Bacteriostatic effect, MIC, S. aureus Mu50.

Converted amounts (≈) assume the structure as drawn. Read-outs that look alike come from different tables or passages of the source.

T1 sequence (P10408 whole entry): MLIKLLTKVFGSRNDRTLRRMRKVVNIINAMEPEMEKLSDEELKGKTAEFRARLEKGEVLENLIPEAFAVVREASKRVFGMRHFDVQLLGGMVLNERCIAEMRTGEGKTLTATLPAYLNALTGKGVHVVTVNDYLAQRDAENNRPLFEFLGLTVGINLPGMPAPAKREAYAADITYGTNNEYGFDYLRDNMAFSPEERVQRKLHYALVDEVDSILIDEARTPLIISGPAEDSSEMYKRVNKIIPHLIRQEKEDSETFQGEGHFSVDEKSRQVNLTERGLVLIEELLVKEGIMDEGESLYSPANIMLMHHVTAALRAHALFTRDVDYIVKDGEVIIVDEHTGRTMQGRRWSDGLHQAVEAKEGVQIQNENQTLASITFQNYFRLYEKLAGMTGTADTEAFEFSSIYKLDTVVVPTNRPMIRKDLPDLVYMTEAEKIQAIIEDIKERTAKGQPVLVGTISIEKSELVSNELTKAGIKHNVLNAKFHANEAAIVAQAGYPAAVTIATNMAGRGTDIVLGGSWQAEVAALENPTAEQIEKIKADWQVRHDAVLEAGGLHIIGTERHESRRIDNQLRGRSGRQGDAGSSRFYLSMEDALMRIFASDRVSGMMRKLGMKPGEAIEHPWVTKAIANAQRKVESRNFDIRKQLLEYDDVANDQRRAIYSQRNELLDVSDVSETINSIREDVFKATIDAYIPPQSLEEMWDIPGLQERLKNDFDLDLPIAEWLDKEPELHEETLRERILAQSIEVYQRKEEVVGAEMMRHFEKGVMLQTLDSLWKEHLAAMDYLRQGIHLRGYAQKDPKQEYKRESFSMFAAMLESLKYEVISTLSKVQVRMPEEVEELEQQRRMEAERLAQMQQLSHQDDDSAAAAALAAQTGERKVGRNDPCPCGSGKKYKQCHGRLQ
Chain of BaSecA1 (Q81X26 whole entry, looked up): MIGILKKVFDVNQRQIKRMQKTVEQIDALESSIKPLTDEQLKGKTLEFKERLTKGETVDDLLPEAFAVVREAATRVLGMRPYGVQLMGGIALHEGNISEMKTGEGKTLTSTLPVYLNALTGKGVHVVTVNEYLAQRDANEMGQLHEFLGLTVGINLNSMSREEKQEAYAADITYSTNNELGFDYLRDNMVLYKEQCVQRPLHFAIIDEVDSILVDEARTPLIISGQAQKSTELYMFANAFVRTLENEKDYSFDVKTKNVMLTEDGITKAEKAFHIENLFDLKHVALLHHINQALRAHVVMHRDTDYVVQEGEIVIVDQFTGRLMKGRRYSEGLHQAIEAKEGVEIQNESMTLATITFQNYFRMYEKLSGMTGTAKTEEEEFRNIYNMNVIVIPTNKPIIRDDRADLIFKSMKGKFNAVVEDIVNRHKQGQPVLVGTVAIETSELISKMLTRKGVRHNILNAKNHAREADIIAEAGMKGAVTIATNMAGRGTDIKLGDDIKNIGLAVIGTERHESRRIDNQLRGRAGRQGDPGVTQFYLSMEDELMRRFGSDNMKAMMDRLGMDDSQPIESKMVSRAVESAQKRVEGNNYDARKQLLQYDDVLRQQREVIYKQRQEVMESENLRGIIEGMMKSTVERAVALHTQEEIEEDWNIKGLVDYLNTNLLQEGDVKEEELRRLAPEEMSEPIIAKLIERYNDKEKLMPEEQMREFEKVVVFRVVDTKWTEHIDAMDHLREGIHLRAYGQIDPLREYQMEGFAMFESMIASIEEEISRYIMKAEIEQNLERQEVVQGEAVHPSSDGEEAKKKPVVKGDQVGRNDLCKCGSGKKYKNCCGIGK
Chain of EcSecAN68 (P10408 1-610): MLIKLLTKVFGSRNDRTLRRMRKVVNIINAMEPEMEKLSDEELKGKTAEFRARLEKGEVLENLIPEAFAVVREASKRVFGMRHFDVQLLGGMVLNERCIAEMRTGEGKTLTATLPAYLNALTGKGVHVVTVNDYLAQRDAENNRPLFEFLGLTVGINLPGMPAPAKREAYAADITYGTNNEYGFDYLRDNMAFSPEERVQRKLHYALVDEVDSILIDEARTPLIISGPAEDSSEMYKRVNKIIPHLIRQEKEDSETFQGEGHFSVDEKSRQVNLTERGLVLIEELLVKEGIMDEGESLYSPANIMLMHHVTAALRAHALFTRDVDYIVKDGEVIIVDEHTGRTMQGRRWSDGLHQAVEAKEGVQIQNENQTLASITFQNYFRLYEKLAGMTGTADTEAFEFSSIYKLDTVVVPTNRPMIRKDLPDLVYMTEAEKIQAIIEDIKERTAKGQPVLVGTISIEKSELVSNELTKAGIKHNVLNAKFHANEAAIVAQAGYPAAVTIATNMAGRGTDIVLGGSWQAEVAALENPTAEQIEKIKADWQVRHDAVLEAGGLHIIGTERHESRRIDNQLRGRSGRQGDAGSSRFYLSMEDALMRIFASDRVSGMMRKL
Chain of BsSecA (P28366 whole entry): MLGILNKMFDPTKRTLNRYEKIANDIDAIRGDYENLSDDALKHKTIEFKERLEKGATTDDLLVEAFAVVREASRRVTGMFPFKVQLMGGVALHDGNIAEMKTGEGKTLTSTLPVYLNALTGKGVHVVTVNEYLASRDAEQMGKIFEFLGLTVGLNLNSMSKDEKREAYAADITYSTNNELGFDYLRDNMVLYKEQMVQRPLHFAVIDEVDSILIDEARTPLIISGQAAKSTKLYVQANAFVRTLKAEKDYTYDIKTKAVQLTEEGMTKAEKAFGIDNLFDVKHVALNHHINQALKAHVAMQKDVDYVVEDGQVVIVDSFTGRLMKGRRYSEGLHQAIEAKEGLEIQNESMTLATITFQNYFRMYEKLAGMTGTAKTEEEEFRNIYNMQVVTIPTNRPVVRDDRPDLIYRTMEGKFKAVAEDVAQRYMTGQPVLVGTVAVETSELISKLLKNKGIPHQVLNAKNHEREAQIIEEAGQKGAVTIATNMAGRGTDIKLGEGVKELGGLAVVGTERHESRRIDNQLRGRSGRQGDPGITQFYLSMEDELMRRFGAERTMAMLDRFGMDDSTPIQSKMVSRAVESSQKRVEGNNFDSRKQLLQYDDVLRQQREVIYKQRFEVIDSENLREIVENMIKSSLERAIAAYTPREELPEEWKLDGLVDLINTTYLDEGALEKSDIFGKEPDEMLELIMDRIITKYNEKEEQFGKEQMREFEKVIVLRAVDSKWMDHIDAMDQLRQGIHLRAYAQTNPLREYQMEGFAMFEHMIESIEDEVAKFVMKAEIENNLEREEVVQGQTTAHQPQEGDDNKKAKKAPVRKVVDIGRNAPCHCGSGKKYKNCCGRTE

For the compound `FC(F)(F)c1cc(-c2nnc(Sc3cc(Cl)nc(Sc4ccccc4)n3)[nH]2)cc(C(F)(F)F)c1` [Compound 12a, 4-((5-(3,5-Bis(trifluoromethyl)phenyl)-4H-1,2,4-triazol-3-yl)thio)-6-chloro-2-(phenylthio) Pyrimidine], the IC50 was 20000 nM at EcSecAN68; 4800 nM on EcSecA [1]; 2300 nM against BsSecA; 1000 nM at SaSecA1; greater than 200000 nM against EcSecA [2]; 1300 nM against SpSecA. Also, the IC50 against BaSecA1 was 1000 nM; against EcSecA [4], 1300 nM. Moreover, the MIC turned out to be 1.3 µM (≈ 0.694 µg/mL) in the assay with S. aureus K2068 (MepA++); 1.8 µM (≈ 0.961 µg/mL) in the assay on S. aureus 6538 (setting [6]); 1.8 µM (≈ 0.961 µg/mL) in the assay on S. aureus 6538 (setting [7]); 1.6 µM (≈ 0.854 µg/mL) in the assay with S. aureus K1758 (NorA−); 1.8 µM (≈ 0.961 µg/mL) in the assay on S. aureus K2361 (NorA++); 1 µM (≈ 0.534 µg/mL) in the assay on S. aureus K2908 (MepA−). Moreover, the MIC was 0.8 µM (≈ 0.427 µg/mL) with S. aureus N315; 0.8 µM (≈ 0.427 µg/mL) in the assay with B. subtilis 168; 3.1 µM (≈ 1.66 µg/mL) in the assay on E. coli NR698; 1.6 µM (≈ 0.854 µg/mL) in the assay on S. aureus Mu3; 0.43 µg/mL in the assay on S. aureus Mu50 [3] (setting [8]); 0.8 µM in the assay with S. aureus Mu50 [3] (setting [9]). Further, the “Fold more effective than vancomycin (MIC)” value in the assay with S. aureus Mu50 [3] was 18 fold.

For `CSc1nc(Cl)cc(Sc2nnc(-c3cc(C(F)(F)F)cc(C(F)(F)F)c3)[nH]2)n1` [Compound 7b, 4-((5-(3,5-Bis(trifluoromethyl)phenyl)-4H-1,2,4-triazol-3-yl)thio)-6-chloro-2-(methylthio)pyrimidine], the MIC with S. aureus K2068 (MepA++) stood at 3.1 µM (≈ 1.46 µg/mL); in the assay on S. aureus 6538 (setting [6]) it was 3.1 µM (≈ 1.46 µg/mL); in the assay on S. aureus 6538 (setting [7]) it was 3.1 µM (≈ 1.46 µg/mL); with S. aureus K1758 (NorA−), 3.1 µM (≈ 1.46 µg/mL); in the assay on S. aureus Newman, 1.6 µM (≈ 0.755 µg/mL); in the assay on S. aureus K2361 (NorA++), 3.1 µM (≈ 1.46 µg/mL). For the same compound, the MIC in the assay with S. aureus K2908 (MepA−) came out at 2.1 µM (≈ 0.991 µg/mL); with S. aureus N315 it was 0.8 µM (≈ 0.377 µg/mL); in the assay on B. subtilis 168 it was 1.6 µM (≈ 0.755 µg/mL); in the assay on E. coli NR698, 4.7 µM (≈ 2.22 µg/mL); in the assay on S. aureus Mu3, 3.1 µM (≈ 1.46 µg/mL); in the assay with S. aureus Mu50 [3] (setting [8]), 0.75 µg/mL. For the same compound, the MIC in the assay with S. aureus Mu50 [3] (setting [9]) was 1.6 µM. Further, the IC50 was 2000 nM against EcSecA [1] and greater than 200000 nM against EcSecA [2]. Also, at SaSecA1 (inhibition kinetics, Figure 4), the “Mode of inhibition, SecA-liposome channel activity, SaSecA” value is on record as “non-competitive inhibitor”. Moreover, the “Decrease of CFU of S. aureus Mu50” value with S. aureus Mu50 [5] came out at 2 log units. In the assay with S. aureus Mu50 [3], the “Fold more effective than vancomycin (MIC)” value was determined as 10 fold. Moreover, the “Mode of inhibition, SecA-liposome channel activity, EcSecA” value on EcSecA [4] (inhibition kinetics, Figure 4) is listed as “non-competitive inhibitor”.

For `NC[C@H]1O[C@H](O[C@H]2[C@H](O)[C@@H](O[C@H]3O[C@H](CO)[C@@H](O)[C@H](N)[C@H]3O)[C@H](N)C[C@@H]2N)[C@H](O)[C@@H](O)[C@@H]1O` [kanamycin], the “MIC, S. aureus Mu50” value against S. aureus Mu50 [3] (MRSA strain Mu50, comparison with clinically used antibiotics) was 1000 µg/mL (≈ 2060 µM). For the same compound, the “Fold by which 7b and 12a are more effective than the antibiotic (MIC)” value in the assay with S. aureus Mu50 [3] is greater than 1300 fold.

For `CCn1cc(C(=O)O)c(=O)c2cc(F)c(N3CCNCC3)cc21` [norfloxacin], in the assay with S. aureus Mu50 [3], the “Fold by which 7b and 12a are more effective than the antibiotic (MIC)” value was greater than 330 fold.

Turning to `CN(C)[C@@H]1C(O)=C(C(N)=O)C(=O)[C@@]2(O)C(O)=C3C(=O)c4c(O)cccc4[C@@](C)(O)[C@H]3C[C@@H]12` [tetracycline], the “Fold by which 7b and 12a are more effective than the antibiotic (MIC)” value in the assay with S. aureus Mu50 [3] is listed as greater than 80 fold. The MIC with S. aureus Mu50 [3] (setting [8]) was 63 µg/mL.

On to `CO[C@H]1/C=C/O[C@@]2(C)Oc3c(C)c(O)c4c(O)c(c(/C=N/N5CCN(C)CC5)c(O)c4c3C2=O)NC(=O)/C(C)=C\C=C\[C@H](C)[C@H](O)[C@@H](C)[C@@H](O)[C@@H](C)[C@H](OC(C)=O)[C@@H]1C` [rifampicin], for which, in the assay on S. aureus Mu50 [3], the “Fold by which 7b and 12a are more effective than the antibiotic (MIC)” value was greater than 1300 fold. The MIC with S. aureus Mu50 [3] (setting [8]) was 1000 µg/mL.

By IC50 is commonly meant the point on the concentration scale where inhibition reaches its midpoint. A low value points to greater potency in that assay. For orientation: MIC means the smallest concentration in the dilution series that meets the test's criterion for growth inhibition.

The values are drawn from publication PMC4778717 (ChemMedChem, 2015).
